Apaf-1 act – activates human Apaf-1 apoptosome | 330,000 tested, 0.31% active | activity change, negative = activation, % at 20 µM | O14727 | Apaf-1 apoptosome caspase-3 activation, DEVD-Rh110 fluorescence; stronger effect = lower value;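 active = activity change at or below -40% at 20 µM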
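Schedule: 30 min preincubation, 50 min reaction, room temperature / System: biochemical Apaf-1 apoptosome reconstitution / Medium: 20 mM HEPES pH 7.5 with CHAPS, BSA / Evaluation: Caspase-3 cleavage activity downstream of Apaf-1 activation / Detection: Caspase-3-released Rh110 fluorescence, 540 nm emission, 480 nm excitation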
Rh110 act interf – interferes with Rh110 fluorescence, flagging false Apaf-1 activators; Rh110 fluorescence interference, quenched caspase reaction, Ex480/Em540; fluorescence interference (activity change), % at 20 µM, hits read low; shares compounds with Apaf-1 act; 980 tested, under 10 active;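 active = mean activity change at or below -40% when tested at 20 µM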
Apaf-1 act conf2 – confirmation of human Apaf-1 activators. activity change, negative = activation, % at 20 µM. reconstituted apoptosome caspase-3 activity, DEVD-Rh110 fluorescence; stronger effect = lower value. shares compounds with Apaf-1 act. 980 tested, 5% active;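 active = mean activity change at or below -40%, meaning activation of 40% or more, at 20 µM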
Fluor interf act – Apaf-1 activator counter-screen fluorescence artifact | shares compounds with Apaf-1 act | AID 588592 | 55 tested, under 10 active | fluorescence interference counterscreen, Apaf-1 activator assay | EC50, µM; call rule not given here
* marks the source's active call; other numbers are inactive results; nt = no result shown. The list is a sample of the results.

SMILES | Apaf-1 act | Rh110 act interf | Apaf-1 act conf2 | others
O=C(O)c1ccc(S(=O)(=O)/N=C2\C=C(Nc3ccccc3F)C(=O)c3ccccc32)cc1 | 96 | nt | nt
O=C1Nc2ccccc2N(O)N1c1cc(-c2cccc(Cl)c2)no1 | -88* | -9 | 14
CCCCCCCCCCCCCCCC[n+]1ccc(C(N)=O)cc1 | 73 | nt | nt
Cc1ccc(/C=C/c2onc(C)c2S(=O)(=O)N2CCC(C(=O)N3CCN(C)CC3)CC2)cc1 | 45 | nt | nt
C[C@H](CCC(=O)NCC(=O)O)[C@H]1CC[C@H]2[C@@H]3[C@H](O)C[C@@H]4C[C@H](O)CC[C@]4(C)[C@H]3C[C@H](O)[C@]12C | -9 | nt | nt
O=C1CC(CC(=O)N/N=C/c2ccccc2[N+](=O)[O-])=NN1 | 46 | nt | nt
OC(COc1c(Cl)cc(Cl)cc1Cl)CN1CCCCC1 (stereo unspecified) | -88* | 0 | 15
NS(=O)(=O)c1ccc(N=Nc2c[nH]c(=O)c(O)c2)cc1 | 74 | nt | nt
COc1ccc(OC)c2c1sc(=NC(=O)C(C)(C)C)n2C | -370* | 1 | 9
CCOc1ccc(NC(=O)CC2C(=O)N(c3ccccc3)C(=S)N2Cc2ccccn2)cc1 (stereo unspecified) | -44* | 8 | 10
Cc1ccc(-c2cc(C(=O)O)c3cc(Br)ccc3n2)s1 | 11 | nt | nt
CNC[C@H]1Oc2ccc(NC(=O)Nc3ccc(OC)cc3)cc2C(=O)N([C@@H](C)CO)C[C@H]1C | 45 | nt | nt
CS(=O)(=O)N(CC(=O)N1CCN(c2ccccc2)CC1)c1ccccc1Cl | -164* | 4 | 11
COc1cccc2sc3cc(C#CC4(O)CCCCC4)ccc3c(=O)c12 | 40 | nt | nt
CC1(OC(=O)c2cccs2)C(=O)C=C2C=C3CCCN3C=C2C1=O (stereo unspecified) | 62 | nt | nt
CC(C)CCC(C)N=Cc1c(O)n(Cc2ccccc2)c(=O)c2ccccc12 (stereo unspecified) | 60 | nt | nt
COC(=O)c1c(NC(=O)c2nc3ccccc3s2)sc2c1CC(C)(C)NC2(C)C | 58 | nt | nt
CCN1CCN(c2ccc(S(=O)(=O)N3CCCCC3)cc2NC(=O)COc2ccc(Cl)c(C)c2)CC1 | 45 | nt | nt
COc1cc(OC)c(OC)cc1/C=N/N(C)c1ccccc1 | -78* | 55 | 18
COc1cc(OC)c(C2CC(=O)N3CN(c4ccccc4C)CSC3=C2C#N)cc1OC (stereo unspecified) | 66 | nt | nt
Cc1nnc(N/N=C/c2cccc(OCc3ccc(Cl)c(Cl)c3)c2)n1N | 77 | nt | nt
C#CCOCCOCCOCCNc1nc(N2CCN(C(=O)[C@H](Cc3ccc(O)cc3)n3cc([C@@H](N)C(C)CC)nn3)CC2)nc(N2CCN(C(=O)[C@H](Cc3cc4ccccc4[nH]3)n3cc([C@@H](N)CC(C)C)nn3)CC2)n1 (stereo partly specified) | 47 | nt | nt
CCc1ccccc1NC(=O)CCNS(=O)(=O)c1cc(Br)cnc1N | 49 | nt | nt
CCCCCCCCCCn1c2c(c(=N)c3c1CCC3)CCC2 | 74 | nt | nt
COc1cccc(Cn2cnc3c(NS(=O)(=O)c4ccc(Cl)cc4Cl)c(C)c(C)cc32)c1 | -66* | 10 | 25
SMILES | Apaf-1 act | Rh110 act interf | Apaf-1 act conf2 | others
O=CNn1cnc2c(oc3nc(-c4ccccc4)cc(-c4ccco4)c32)c1=O | -116* | 8 | -5
CCOC(=O)c1cc(-c2ccc(/C=C3/C(=O)N(c4ccc(C(=O)O)cc4)N=C3C)o2)ccc1Cl | 50 | nt | nt
CC(C)N1CCc2c(sc(NC(=O)c3ccc(S(=O)(=O)N4CCc5ccccc54)cc3)c2C(N)=O)C1 | 46 | nt | nt
O=C(/C=C/Nc1ccc(F)c(F)c1)c1ccc(Br)cc1 | -103* | 4 | 15
CC(=O)[C@@H]1[C@@H]2C(=O)N(C3CCCCC3)C(=O)[C@@H]2C2c3ccccc3C=CN21 (stereo partly specified) | 84 | nt | nt
CCC(CO)Oc1cc(NCc2cccnc2)c2ncn(C(C)C)c2c1 (stereo unspecified) | 63 | nt | nt
COc1ccc(-c2nn(-c3ccccc3)cc2/C=C(\C#N)C(N)=O)cc1[N+](=O)[O-] | -53* | -1 | -29
Cc1nc2sccn2c(=O)c1CCN1CCC(=C(c2ccccc2)c2ccc(F)cc2)CC1 | 42 | nt | nt
Cc1[nH]c(=O)[nH]c(=O)c1CSCC(=O)OCC(=O)c1ccc(Br)cc1 | -139* | -3 | 15
COc1ccccc1-c1nc2n(n1)C(c1cccs1)C(C(=O)Nc1cccnc1)=C(C)N2 (stereo unspecified) | -244* | -5 | 13
CC(=O)Nc1ccc(C(=O)COC(=O)c2nc3nc(C)cc(C)n3n2)cc1 | 41 | nt | nt
O=C(c1ccccc1)c1ccc2c(c1)OCCOCCOCCOCCO2 | -208* | 1 | 1
S=C(Nc1ccc2nsnc2c1)N1CCCCCC1 | 93 | nt | nt
Cc1c(C(=O)c2ccc(F)cc2F)c2ccccn2c1CCC#N | 63 | nt | nt

From PubChem
